ChEMBL document CHEMBL4330069, “Boosting the efficacy of anti-MRSA β-lactam antibiotics via an easily accessible, non-cytotoxic and orally bioavailable FtsZ inhibitor” (Eur J Med Chem, 2019)
pIC50: −log10 of the molar value. In brackets after ≈: the same amount, converted by molar mass. One block for each compound: values may come before it.

Assays:
Staphylococcus aureus [1] = test: Antibacterial activity against multidrug-resistant Staphylococcus aureus isolate 254 by broth microdilution assay; type: functional
In short: (§1)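 Broth microdilution MIC per CLSI guidelines against clinical MRSA isolates, for β-lactams and test compound alone and in combination. Compounds were dissolved in DMSO. Growth was read by eye, in duplicate. FIC index = FIC(compound) + FIC(drug); synergy defined as FIC index ≤0.5.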

Staphylococcus aureus [2] = test: Antibacterial activity against multidrug-resistant Staphylococcus aureus isolate 256 by broth microdilution assay; type: functional; in short: as §1
Staphylococcus aureus [3] = test: Antibacterial activity against multidrug-resistant Staphylococcus aureus isolate 3267 by broth microdilution assay; type: functional; in short: as §1
Staphylococcus aureus [4] = test: Antibacterial activity against multidrug-resistant Staphylococcus aureus isolate 2895 by broth microdilution assay; type: functional; in short: as §1
Staphylococcus aureus [5] = test: Antibacterial activity against multidrug-resistant Staphylococcus aureus isolate 1449 by broth microdilution assay; type: functional; in short: as §1
Staphylococcus aureus [6] = test: Antibacterial activity against multidrug-resistant Staphylococcus aureus isolate 200 by broth microdilution assay; type: functional; in short: as §1
Staphylococcus aureus [7] = test: Antibacterial activity against multidrug-resistant Staphylococcus aureus isolate 358 by broth microdilution assay; type: functional; in short: as §1
Staphylococcus aureus [8] = test: Antibacterial activity against multidrug-resistant Staphylococcus aureus isolate 2224 by broth microdilution assay; type: functional; in short: as §1
Staphylococcus aureus [9] = test: Antibacterial activity against multidrug-resistant Staphylococcus aureus isolate 2516 by broth microdilution assay; type: functional; in short: as §1
Staphylococcus aureus [10] = test: Antibacterial activity against multidrug-resistant Staphylococcus aureus isolate 1717 by broth microdilution assay; type: functional; in short: as §1
Staphylococcus aureus [11] = test: Antibacterial activity against multidrug-resistant Staphylococcus aureus isolate 2728 by broth microdilution assay; type: functional; in short: as §1
Staphylococcus aureus [12] = test: Antibacterial activity against multidrug-resistant Staphylococcus aureus isolate 1749 by broth microdilution assay; type: functional; in short: as §1
Staphylococcus aureus [13] = test: Antibacterial activity against multidrug-resistant Staphylococcus aureus isolate 2919 by broth microdilution assay; type: functional; in short: as §1
Staphylococcus aureus [14] = test: Antibacterial activity against multidrug-resistant Staphylococcus aureus isolate 3411 by broth microdilution assay; type: functional; in short: as §1
Staphylococcus aureus [15] = test: Antibacterial activity against multidrug-resistant Staphylococcus aureus isolate 2490 by broth microdilution assay; type: functional; in short: as §1
Staphylococcus aureus [16] = test: Antibacterial activity against multidrug-resistant Staphylococcus aureus isolate 85 by broth microdilution assay; type: functional; in short: as §1
Staphylococcus aureus [17] = test: Antibacterial activity against multidrug-resistant Staphylococcus aureus isolate 3589 by broth microdilution assay; type: functional; in short: as §1
Staphylococcus aureus [18] = test: Antibacterial activity against multidrug-resistant Staphylococcus aureus isolate 231 by broth microdilution assay; type: functional; in short: as §1
Staphylococcus aureus [19] = test: Antibacterial activity against multidrug-resistant Staphylococcus aureus isolate 2973 by broth microdilution assay; type: functional; in short: as §1
Staphylococcus aureus [20] = test: Antibacterial activity against multidrug-resistant Staphylococcus aureus isolate 1136 by broth microdilution assay; type: functional; in short: as §1
Staphylococcus aureus [21] = test: Antibacterial activity against multidrug-resistant Staphylococcus aureus isolate 417 by broth microdilution assay; type: functional; in short: as §1
Staphylococcus aureus [22] = test: Antibacterial activity against multidrug-resistant Staphylococcus aureus isolate 1344 by broth microdilution assay; type: functional; in short: as §1
Staphylococcus aureus [23] = test: Antibacterial activity against multidrug-resistant Staphylococcus aureus isolate 3580 by broth microdilution assay; type: functional; in short: as §1
Staphylococcus aureus [24] = test: Antibacterial activity against multidrug-resistant Staphylococcus aureus isolate 3332 by broth microdilution assay; type: functional; in short: as §1
Staphylococcus aureus [25] = test: Antibacterial activity against multidrug-resistant Staphylococcus aureus isolate 1402 by broth microdilution assay; type: functional; in short: as §1
Staphylococcus aureus [26] = test: Antibacterial activity against multidrug-resistant Staphylococcus aureus isolate 2901 by broth microdilution assay; type: functional; in short: as §1
Staphylococcus aureus [27] = test: Antibacterial activity against multidrug-resistant Staphylococcus aureus isolate 757 by broth microdilution assay; type: functional; in short: as §1
Staphylococcus aureus [28] = test: Antibacterial activity against multidrug-resistant Staphylococcus aureus isolate 774 by broth microdilution assay; type: functional; in short: as §1
[29] = Selective index, ratio of IC50 for mouse L929 cells to MIC for Staphylococcus aureus ATCC 29213
In short: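 Selectivity index calculated as L929 IC50 (μM) divided by S. aureus MIC (μM).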

L929 = test: Cytotoxicity against mouse L929 cells by MTS assay; type: cell-based
In short: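 MTS assay on L929 mouse fibroblasts; IC50 reported as the average of three independent measurements.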

Escherichia coli = test: Antibacterial activity against Escherichia coli ATCC 25922 by broth microdilution assay; type: functional
In short: (§2)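 Broth microdilution per CLSI guidelines; compounds dissolved in DMSO; single agents tested; growth inhibition read by eye; run in duplicate (table footnote states at least triplicates).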

Staphylococcus aureus [30] = test: Antibacterial activity against Staphylococcus aureus ATCC 29213 by broth microdilution assay; type: functional; in short: as §2

Compound: Cc1onc(-c2ccccc2Cl)c1C(=O)N[C@@H]1C(=O)N2[C@@H]1SC(C)(C)[C@@H]2C(=O)O [CLOXACILLIN]
- MIC (Staphylococcus aureus [1]): 32 µg/mL (≈ 73.4 µM)
- MIC (Staphylococcus aureus [2]): 8 µg/mL (≈ 18.4 µM)
- MIC (Staphylococcus aureus [3]): 4 µg/mL (≈ 9.18 µM)
- MIC (Staphylococcus aureus [4]): 8 µg/mL (≈ 18.4 µM)
- MIC (Staphylococcus aureus [5]): 1 µg/mL (≈ 2.29 µM)
- MIC (Staphylococcus aureus [6]): 1 µg/mL (≈ 2.29 µM)
- MIC (Staphylococcus aureus [7]): 1 µg/mL (≈ 2.29 µM)
- MIC (Staphylococcus aureus [8]): 8 µg/mL (≈ 18.4 µM)
- MIC (Staphylococcus aureus [9]): 16 µg/mL (≈ 36.7 µM)
- MIC (Staphylococcus aureus [10]): 0.5 µg/mL (≈ 1.15 µM)
- MIC (Staphylococcus aureus [11]): 1 µg/mL (≈ 2.29 µM)
- MIC (Staphylococcus aureus [12]): 0.5 µg/mL (≈ 1.15 µM)
- MIC (Staphylococcus aureus [13]): 4 µg/mL (≈ 9.18 µM)
- MIC (Staphylococcus aureus [14]): 32 µg/mL (≈ 73.4 µM)
- MIC (Staphylococcus aureus [15]): 2 µg/mL (≈ 4.59 µM)
- MIC (Staphylococcus aureus [16]): 0.5 µg/mL (≈ 1.15 µM)
- MIC (Staphylococcus aureus [17]): 32 µg/mL (≈ 73.4 µM)
- MIC (Staphylococcus aureus [18]): 64 µg/mL (≈ 147 µM)
- MIC (Staphylococcus aureus [19]): 16 µg/mL (≈ 36.7 µM)
- MIC (Staphylococcus aureus [20]): 8 µg/mL (≈ 18.4 µM)
- MIC (Staphylococcus aureus [21]): 64 µg/mL (≈ 147 µM)
- MIC (Staphylococcus aureus [22]): 16 µg/mL (≈ 36.7 µM)
- MIC (Staphylococcus aureus [23]): 2 µg/mL (≈ 4.59 µM)
- MIC (Staphylococcus aureus [24]): 8 µg/mL (≈ 18.4 µM)
- MIC (Staphylococcus aureus [25]): 2 µg/mL (≈ 4.59 µM)
- MIC (Staphylococcus aureus [26]): 2 µg/mL (≈ 4.59 µM)
- MIC (Staphylococcus aureus [27]): 8 µg/mL (≈ 18.4 µM)
- MIC (Staphylococcus aureus [28]): 2 µg/mL (≈ 4.59 µM)

Compound: CCCCOc1cccc(CNc2ccc(F)c(C(N)=O)c2F)c1
- Selectivity Index [29]: 2
- pIC50 (L929): 4.00
- MIC (Escherichia coli): > 64 µg/mL
- MIC (Staphylococcus aureus [30]): 50 µM (≈ 16.7 µg/mL)

Compound: CCCCCCCCCN(C)c1ccc(F)c(C(N)=O)c1F
- Selectivity Index [29]: 19
- pIC50 (L929): 4.22
- MIC (Escherichia coli): > 64 µg/mL
- MIC (Staphylococcus aureus [30]): 3.1 µM (≈ 0.968 µg/mL)

Compound: CCCCCC/C=C\CNc1ccc(F)c(C(N)=O)c1F
- Selectivity Index [29]: 4
- pIC50 (L929): 4.00
- MIC (Escherichia coli): > 64 µg/mL
- MIC (Staphylococcus aureus [30]): 25 µM (≈ 7.41 µg/mL)

Compound: C[C@@H](O)[C@H]1C(=O)N2C(C(=O)O)=C(S[C@@H]3CN[C@H](C(=O)N(C)C)C3)[C@H](C)[C@H]12 [MEROPENEM]
- MIC (Staphylococcus aureus [1]): 8 µg/mL (≈ 20.9 µM)
- MIC (Staphylococcus aureus [2]): 2 µg/mL (≈ 5.22 µM)
- MIC (Staphylococcus aureus [3]): 2 µg/mL (≈ 5.22 µM)
- MIC (Staphylococcus aureus [4]): 1 µg/mL (≈ 2.61 µM)
- MIC (Staphylococcus aureus [5]): 0.13 µg/mL (≈ 0.339 µM)
- MIC (Staphylococcus aureus [6]): 1 µg/mL (≈ 2.61 µM)
- MIC (Staphylococcus aureus [7]): 0.13 µg/mL (≈ 0.339 µM)
- MIC (Staphylococcus aureus [8]): 2 µg/mL (≈ 5.22 µM)
- MIC (Staphylococcus aureus [9]): 16 µg/mL (≈ 41.7 µM)
- MIC (Staphylococcus aureus [10]): 1 µg/mL (≈ 2.61 µM)
- MIC (Staphylococcus aureus [11]): 2 µg/mL (≈ 5.22 µM)
- MIC (Staphylococcus aureus [12]): 0.5 µg/mL (≈ 1.3 µM)
- MIC (Staphylococcus aureus [13]): 1 µg/mL (≈ 2.61 µM)
- MIC (Staphylococcus aureus [14]): 4 µg/mL (≈ 10.4 µM)
- MIC (Staphylococcus aureus [15]): 2 µg/mL (≈ 5.22 µM)
- MIC (Staphylococcus aureus [16]): 2 µg/mL (≈ 5.22 µM)
- MIC (Staphylococcus aureus [17]): 4 µg/mL (≈ 10.4 µM)
- MIC (Staphylococcus aureus [18]): 32 µg/mL (≈ 83.4 µM)
- MIC (Staphylococcus aureus [19]): 1 µg/mL (≈ 2.61 µM)
- MIC (Staphylococcus aureus [20]): 2 µg/mL (≈ 5.22 µM)
- MIC (Staphylococcus aureus [21]): 64 µg/mL (≈ 167 µM)
- MIC (Staphylococcus aureus [22]): 16 µg/mL (≈ 41.7 µM)
- MIC (Staphylococcus aureus [23]): 8 µg/mL (≈ 20.9 µM)
- MIC (Staphylococcus aureus [24]): 2 µg/mL (≈ 5.22 µM)
- MIC (Staphylococcus aureus [25]): 1 µg/mL (≈ 2.61 µM)
- MIC (Staphylococcus aureus [26]): 1 µg/mL (≈ 2.61 µM)
- MIC (Staphylococcus aureus [27]): 4 µg/mL (≈ 10.4 µM)
- MIC (Staphylococcus aureus [28]): 32 µg/mL (≈ 83.4 µM)

Compound: CCCCCCCCCN(C)c1ccc(F)c(C(=N)N)c1F
- Selectivity Index [29]: >2
- pIC50 (L929): < 4.00
- MIC (Escherichia coli): > 64 µg/mL
- MIC (Staphylococcus aureus [30]): 50 µM (≈ 15.6 µg/mL)

Now from value to compound, other results behind:

- MIC (Escherichia coli): > 64 µg/mL
- MIC (Staphylococcus aureus [30]): 13 µM (≈ 4.26 µg/mL)
Compound: CCCCCCCCCN(C)c1ccc(F)c(/C(N)=N/O)c1F
- Selectivity Index [29]: >8
- pIC50 (L929): < 4.00

- MIC (Escherichia coli): > 64 µg/mL
- MIC (Staphylococcus aureus [30]): 50 µM (≈ 14.2 µg/mL)
Compound: CCCCCCCCNc1ccc(F)c(C(N)=O)c1F
- Selectivity Index [29]: >2
- pIC50 (L929): < 4.00

- MIC (Escherichia coli): > 64 µg/mL
- MIC (Staphylococcus aureus [30]): 50 µM (≈ 15.7 µg/mL)
Compound: CCCCCCCCCNc1ccc(F)c(/C(N)=N/O)c1F
- Selectivity Index [29]: >2
- pIC50 (L929): < 4.00
